iPSC survival up – enhancers of human iPSC single-cell survival; AID 602274; 360,000 tested, 0.044% active; hiPSC single-cell survival, ATPlite luminescence; 100% = ROCK inhibitor wells, 0% = DMSO; survival enhancement, % at 20 µM; in the data active = survival enhancement above about 18%;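 note: cells exposed to compounds for 16 hours before the ATP read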
SKN-1 block – inhibitors of C. elegans SKN-1; 360,000 tested, 0.49% active; inhibition, % at 21.8 µM; C. elegans VP596 Pgst-4::GFP/RFP ratio, acrylamide-induced, 24 h; AID 624304;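 active = interference check ratio from 0.5 to 1.5 plus GFP to RFP signal ratio inhibition reaching or exceeding a fixed threshold, cut at about 30% in these data, passing the limit was not always enough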
MT1-MMP act inh – inhibitors of human MT1-MMP activation; HT1080 RFP-PRO-GFP cells, GFP/RFP ratio fluorescence, overnight; percent of plate control window, DMSO zero; GFP/RFP ratio change, % at 20 µM; 360,000 tested, 0.061% active;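 active = GFP/RFP ratio change of at least 30% with cell ATP level not reduced by more than half and red fluorescence within 50% of control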
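Compound: 20 µM single dose, 1% DMSO / System: HT1080 RFP-PRO-GFP cells / Controls: DMSO and RFP-L50D-GFP cell wells / Read-out basis: GFP/RFP fluorescence ratio / Schedule: overnight compound exposure at 37 °C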
TbMetRS inhib – Trypanosoma brucei MetRS inhibition; inhibition, % at 11.9 µM; purified T. brucei MetRS, ATP depletion, Kinase-Glo luminescence; 360,000 tested, 0.4% active;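 active = inhibition above a per-plate cutoff of the control wells' mean inhibition plus 3 SD, cut at about 5.5% in these data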
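Material – parasite MetRS enzyme · Medium – HEPES-MgCl2-KCl buffer plus DTT, spermine, BSA, pyrophosphatase · Reagent – ATP, methionine and E. coli bulk tRNA substrates · Times – 15 min enzyme-compound preincubation, 2 h reaction, 10 min detection, 25 °C · Measured by – luminescence of leftover ATP · Evaluation – percent inhibition relative to median high and low control wells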
PREPL inh – inhibitors of human prolyl oligopeptidase-like enzyme PREPL. recombinant PREPL, fluorescence polarization activity-based probe. inhibition, % at 5.96 µM. 320,000 tested, 0.68% active. AID 2751; in the data active = inhibition above about 43%
Target sequence (Q4J6C6 whole entry, looked up): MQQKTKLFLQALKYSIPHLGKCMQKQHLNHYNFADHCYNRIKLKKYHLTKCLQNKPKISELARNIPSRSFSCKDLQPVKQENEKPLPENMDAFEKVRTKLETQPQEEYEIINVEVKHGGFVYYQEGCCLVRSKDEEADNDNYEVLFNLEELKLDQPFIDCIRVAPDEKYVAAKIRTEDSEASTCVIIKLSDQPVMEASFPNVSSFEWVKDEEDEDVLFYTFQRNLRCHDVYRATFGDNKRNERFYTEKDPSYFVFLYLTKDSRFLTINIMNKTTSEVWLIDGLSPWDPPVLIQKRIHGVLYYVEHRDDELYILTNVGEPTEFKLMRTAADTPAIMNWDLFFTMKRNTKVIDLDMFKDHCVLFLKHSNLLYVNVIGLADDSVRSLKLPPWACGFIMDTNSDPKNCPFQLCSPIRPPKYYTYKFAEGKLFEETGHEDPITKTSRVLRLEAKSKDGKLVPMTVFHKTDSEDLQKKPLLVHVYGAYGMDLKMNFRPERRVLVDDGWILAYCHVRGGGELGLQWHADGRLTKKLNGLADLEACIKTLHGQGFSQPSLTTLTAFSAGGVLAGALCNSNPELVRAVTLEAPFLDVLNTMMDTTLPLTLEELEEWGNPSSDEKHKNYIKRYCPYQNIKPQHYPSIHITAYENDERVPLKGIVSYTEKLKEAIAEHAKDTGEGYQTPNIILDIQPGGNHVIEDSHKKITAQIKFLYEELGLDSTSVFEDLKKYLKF
eLon inh – E. coli protease La inhibition. P0A9M0. purified E. coli Lon protease, fluorescence polarization. inhibition, % at 7.94 µM. 360,000 tested, 0.42% active. AID 602123; in the data active = inhibition above about 13%, passing the limit was not always enough
eLon confirm – confirmation of E. coli Lon protease inhibitors; shares compounds with eLon inh; purified E. coli Lon, fluorescence polarization; inhibition, % at 7.94 µM; 1,400 tested, 31% active; AID 602230; in the data active = inhibition above about 16%
Large screens that a line does not name were inactive (follow-up assays come after a bar, where shown). In the library only some 1.8% were active in any assay of this set; here they are far more common.

COc1ccccc1CCNC(=O)C(=O)NCC1OCCN1S(=O)(=O)c1ccc(F)cc1 (centres undefined)	none
CSC1=NC(=O)/C(=C/c2ccc(SC)cc2)S1	eLon inh 25 | eLon confirm inactive
CC(=O)Nc1ccc(NC(=O)C(C)c2cccc(C(=O)c3ccccc3)c2)cc1 (centres undefined)	none
C(=N\Nc1nc2ccccc2s1)/c1cccs1	none
COc1cccc(C(=O)Oc2ccc3ccc(=O)oc3c2)c1	eLon inh 23.4 | eLon confirm 47.1
CCOC(=O)CSc1ccc2ccccc2n1	none
CCCCn1c(CCNC(=O)CC)nc2ccccc21	none
COc1ccc(S(=O)(=O)Nc2ccc(F)cc2)cc1N(C)S(=O)(=O)c1ccc(Cl)cc1	eLon inh 16 | eLon confirm 41
Cc1ccc(-c2csc3nc(C)n(-n4cccc4)c(=O)c23)o1	eLon inh 21 | eLon confirm inactive
Cc1noc(C)c1S(=O)(=O)N(CC(=O)Nc1ccc2c(c1)OCO2)c1ccc(C(C)C)cc1	none
Cc1ccc(/C=C/C(=O)Nc2cccc3cccnc23)o1	eLon inh 70 | eLon confirm 30
O=C(Cn1nc(-c2ccccc2)c2ccccc2c1=O)Nc1cccnc1	none
COc1ccc(N(CC(=O)Nc2ccc(S(=O)(=O)N3CCOCC3)cc2)S(C)(=O)=O)cc1OC	eLon inh 16.1 (no result: PREPL inh) | eLon confirm inactive
CN(C)Cc1cc(O)c(CN(C)C)cc1O	eLon inh 32.1 | eLon confirm inactive
CC1CCc2nc(NC(=O)C3COc4ccccc4O3)sc2C1 (centres undefined)	eLon inh 33.9 | eLon confirm inactive
N=c1c2c3c(sc2nc2n1CCCCC2)CCCCC3	none
CCc1cccc(NC(=O)CCCn2nc(CC)n3c(cc4occc43)c2=O)c1	eLon inh 29 | eLon confirm inactive
Cc1ccc2[nH]c3c(c2c1)CCC3=O	none
Clc1ccc(-c2nnc(-c3ccccc3)c(-c3ccccc3)n2)cc1	none
Cc1ccc2nc3c(cc(C(=O)NCCN4CCOCC4)c(=N)n3CCCN3CCOCC3)c(=O)n2c1	none
CC1CCCCC1NC(=O)CN1C(=O)c2cccc(N)c2C1=O (centres undefined)	eLon inh 16.8 (no result: PREPL inh) | eLon confirm 25.5
CNc1c(N)n(Cc2ccccc2)c(=O)[nH]c1=O	eLon inh 33.5 | eLon confirm 24.4
O=[N+]([O-])c1ccc(C[n+]2cccc3c4ccccc4ccc32)cc1	none
CCc1nc2ccc(C(=O)NCCc3c[nH]c4ccccc34)cn2c1N(C=O)CCC(C)C	none (no result: PREPL inh)
O=C(CN1CCCCC1)NCC1(c2ccccc2)CCCC1	none
Cc1cc2c(NC(=O)Nc3ccc(C(F)(F)F)cc3)cccc2nn1	none
NC(=O)CNC(=O)C1CCCc2c1[nH]c1ccc(Cl)cc21 (centres undefined)	none
O=C1C2=C(SCCS2)C(=O)N1CCCO	eLon inh 40.9 | eLon confirm 55.1
Cc1cccc(C(=O)NN2S(=O)(=O)c3ccccc3S2(=O)=O)c1	eLon inh 16.8 | eLon confirm inactive
Cc1ccccc1-n1c(SCc2c(C)noc2C)nnc1-c1cccnc1	eLon inh 63.1 | eLon confirm 45.0
Cc1ccc(/C=C/C(=O)O)cc1S(=O)(=O)NC1CCS(=O)(=O)C1 (centres undefined)	eLon inh 15.2 | eLon confirm inactive
CN1C(=O)C(C)(C)c2cc(S(=O)(=O)NCCc3ccc(Cl)cc3)ccc21	none
Nc1nc(N=Nc2ccc(O)cc2)cc(=O)[nH]1	eLon inh 66.8 (no result: PREPL inh) | eLon confirm 35.4
CCOc1cccc(C2C(C(=O)c3ccc(C)o3)=C(O)C(=O)N2c2nccs2)c1 (centres undefined)	eLon inh 97.8 | eLon confirm 118.5
O=C1c2ccccc2-c2n[nH]c3cccc1c23	eLon inh 22.6 (no result: PREPL inh) | eLon confirm 32.6
FC(F)(F)c1ccc(-c2cccc3c2C2CC3CCN2Cc2ccc3c(c2)OCO3)cc1 (centres undefined)	none (no result: PREPL inh)
O=C(Oc1ccc2c(c1)OCC2=O)c1ccccc1	eLon inh 19 | eLon confirm 23
CCCCNC(=O)C1(C)CCCCN1C(=O)c1sccc1C (centres undefined)	eLon inh 21.6 (no result: PREPL inh) | eLon confirm inactive
N#Cc1ccc(CC(=O)c2ccccc2)[nH]c1=O	SKN-1 block 44.4, eLon inh 24.8 (no result: PREPL inh) | eLon confirm inactive
Cc1cc2cc(CNC(=O)c3ccc(C)c([N+](=O)[O-])c3)ccc2[nH]1	eLon inh 21.5 | eLon confirm inactive
Nc1c(NCc2ccccc2)c(=O)[nH]c(=O)n1Cc1ccccc1	eLon inh 15.4 | eLon confirm inactive
Cc1ccccc1C(=O)NCC(=O)NC1CC1	none
Cc1c(NS(=O)(=O)c2ccc3c(c2)CCN3C(=O)C2CC2)c(=O)n(-c2ccccc2)n1C	none
Cc1ccccc1N=C/C=C1/C=C(c2ccccc2)OC(C)(C)O1	none
O=c1c2cc([N+](=O)[O-])ccc2nc2n1CCCC2	eLon inh 19 | eLon confirm inactive
CCOc1ccc(NC(=O)CSC2=NCCN2)cc1	eLon inh 45 | eLon confirm inactive
COc1ccc(C(=O)Oc2ccc3ccc(=O)oc3c2)cc1OC	none
CC(C)C[C@@H](CN1CCC[C@H]1CN1C(=O)C(=O)NC[C@@H]1Cc1ccccc1)N1C[C@H](Cc2ccc(O)cc2)N(CC2CCCCCC2)C(=O)C1=O	eLon inh 11 (no result: PREPL inh) | eLon confirm inactive
O=C(C1=C(O)C(=O)N(c2nccs2)C1c1ccccc1)c1cc2ccccc2o1 (centres undefined)	eLon inh active | eLon confirm 196.7
CCCCCCn1cc(CN2CC(N3CCCCC3)CS2(=O)=O)nn1 (centres undefined)	none (no result: PREPL inh)
Cc1cc2c(cc1C)-n1nnnc1C(N(C)Cc1ccccc1)C(=O)N2 (centres undefined)	none (no result: iPSC survival up, PREPL inh, eLon inh)
CSc1ncccc1C(=O)N1CCN(S(=O)(=O)c2ccc(C)cc2)CC1	eLon inh 16.6 | eLon confirm inactive
Cc1[nH]c2ccccc2c1C(=O)C(=O)N1CCN(C)CC1	none
